The list is not random: actives were taken first. Their share in the collection is about 0.95%.
HKDC1 inh – HKDC1 hexokinase inhibitors, primary screen, biochemical, fluorescence, uHTS; Q2TB90; recombinant HKDC1, G6PDH/diaphorase resazurin coupled fluorescence; inhibition, % at 20 µM; actives 0.16% (n = 340,000); AID 493160, 2011;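 active = inhibition above about 35% when tested at 20 µM, limit read from the data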;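 also: plate controls were DMSO wells with enzyme for no effect and DMSO wells lacking enzyme for full effect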
Target sequence (Q2TB90 whole entry, looked up): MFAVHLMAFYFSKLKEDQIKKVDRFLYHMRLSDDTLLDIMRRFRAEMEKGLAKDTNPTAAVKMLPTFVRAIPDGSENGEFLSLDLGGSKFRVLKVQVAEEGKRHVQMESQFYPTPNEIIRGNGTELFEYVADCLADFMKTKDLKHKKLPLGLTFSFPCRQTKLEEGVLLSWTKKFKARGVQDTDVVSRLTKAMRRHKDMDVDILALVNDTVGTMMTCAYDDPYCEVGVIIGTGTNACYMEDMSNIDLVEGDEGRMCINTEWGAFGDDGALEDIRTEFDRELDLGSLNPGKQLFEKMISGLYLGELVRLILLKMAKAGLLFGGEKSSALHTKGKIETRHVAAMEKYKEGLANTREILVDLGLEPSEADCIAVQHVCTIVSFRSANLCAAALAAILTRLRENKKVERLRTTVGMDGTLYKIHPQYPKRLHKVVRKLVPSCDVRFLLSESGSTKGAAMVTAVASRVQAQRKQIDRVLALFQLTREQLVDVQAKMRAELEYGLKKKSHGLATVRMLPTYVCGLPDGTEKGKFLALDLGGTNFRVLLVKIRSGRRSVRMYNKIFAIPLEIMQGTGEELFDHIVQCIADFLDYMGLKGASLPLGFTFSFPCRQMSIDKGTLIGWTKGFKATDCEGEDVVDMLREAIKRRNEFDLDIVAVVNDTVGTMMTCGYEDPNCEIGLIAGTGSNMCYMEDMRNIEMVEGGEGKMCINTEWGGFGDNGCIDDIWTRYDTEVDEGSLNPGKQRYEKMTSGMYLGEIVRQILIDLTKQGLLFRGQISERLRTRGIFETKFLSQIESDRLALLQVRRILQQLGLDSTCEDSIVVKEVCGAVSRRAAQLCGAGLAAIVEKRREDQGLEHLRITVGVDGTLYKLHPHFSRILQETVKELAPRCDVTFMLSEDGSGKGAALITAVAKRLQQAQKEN
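Material – in-house recombinant HK5 (HKDC1) enzyme · Quantity – HKDC1 at 5 µg/mL · Buffer or medium – pH 8.0 Tris buffer with 10 mM MgCl2 · Reagent – glucose with 1 mM ATP · Dosing – single 20 µM dose · Times – reaction time 90 min, room temperature, protected from light · Technique – resorufin fluorescence at 613 nm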
G6PDH CS – L. mesenteroides G6PDH inhibitors, counter-screen for G6PDH-coupled screening assays, biochemical, Leuconostoc mesenteroides enzyme | glucose-6-phosphate dehydrogenase [Leuconostoc mesenteroides] | Purified L. mesenteroides G6PDH, diaphorase/resazurin coupled fluorescence, 45 min | inhibition, % at 5 µM | actives 0.12% (n = 200,000); in the data active = inhibition above about 50%
p97 inhibitor – inhibitors of human p97 ATPase, primary screen, biochemical | Transitional endoplasmic reticulum ATPase (Homo sapiens), P55072 | recombinant p97 ATPase, Kinase-Glo ATP luminescence, 3 h | inhibition, % at 8 µM | actives 0.42% (n = 220,000); in the data active = inhibition above about 15%;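 also: 0% = DMSO vehicle and 100% = wells lacking enzyme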
Diaph inh CS – diaphorase inhibitors and chemical oxidizers, primary screen, counter-screen for diaphorase-coupled primary assays, biochemical, uHTS, resorufin fluorescence | diaphorase resazurin-to-resorufin fluorescence, NADH, 16 min; bacterial (C. kluyveri) enzyme, not human | inhibition, % at 20 µM | actives 0.69% (n = 190,000);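 active = primary screen inhibition at 20 µM above a set limit, cut at about 50% in these data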;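 also: plate controls were DMSO with full reaction for no effect and wells lacking NADH for full effect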
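Assay system: diaphorase enzyme from Clostridium kluyveri. Quantity: enzyme working solution with 0.14 U/mL diaphorase. Schedule: reaction incubation of 16 min at room temperature. Technique: resorufin fluorescence, excitation 544 nm, emission 590 nm. Controls: No-NADH positive control and DMSO neutral control.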
SUMO HTRF inh – inhibitors of in vitro SUMOylation cascade, primary screen, biochemical, HTRF, uHTS. inhibition, % at 35 µM. HTRF SUMOylation assay, SAE1/SAE2 + UBC9. actives 0.36% (n = 290,000). AID 2006, 2009. SUMO-conjugating enzyme UBC9 (Homo sapiens), P63279; in the data active = inhibition above about 50%, passing the limit was not always enough
HKDC1 act conf – HKDC1 hexokinase activators, confirmation, biochemical, single concentration | shares compounds with HKDC1 inh | inhibition, % at 20 µM | recombinant HKDC1, G6PDH/diaphorase resazurin fluorescence; hits give low values | actives 14% (n = 740);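 active = inhibition at or below a set negative limit, negative inhibition meaning the enzyme was activated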
Starred values were filed as active, the others as inactive; . = no result shown.

SMILES	HKDC1 inh	G6PDH CS	p97 inhibitor	Diaph inh CS	SUMO HTRF inh	HKDC1 act conf
O=C(NCc1ccncc1)C(=O)N/N=C/c1ccc(OCc2ccccc2)cc1	-58	-3	5	6	13	-16
O=C(NC1CCN(Cc2ccccc2)CC1)c1cn(-c2ccccc2)nc1-c1cccnc1	-3	.	.	.	.	.
O=S(=O)(O)c1cc(O)c2ccc(Nc3ccccc3)cc2c1	50*	.	.	.	.	16
COCc1cc(C2C(C(=O)c3ccco3)=C(O)C(=O)N2CCOCCO)ccc1O (centres undefined)	35*	1	-6	20	12	-40*
CCN(CC(=O)Nc1c(F)cccc1F)C(=O)/C=C/c1ccc2ccccc2n1	33	.	.	.	.	13
COc1cccc(O)c1CN1CCC(Oc2ccc(C(=O)NCc3ccccn3)cc2)CC1	-4	.	.	.	8	.
C=CCN(CC=C)Cc1c(O)ccc2c1oc(=O)c1ccccc12	34	.	5	.	.	23
O=C(CN1C(=O)/C(=C2\SC(=S)N(CCS(=O)(=O)O)C2=O)c2ccccc21)Nc1cccc(Br)c1	58*	.	.	.	56*	13
Cc1ccc(N=c2ssnc2Cl)cc1	-51	-2	0	21	-11	-44*
Cc1cc(NS(=O)(=O)c2ccc(NC(=O)COc3ccc(C#N)cc3)cc2)nc(C)n1	-1	.	.	.	.	.
O=C1Cc2c([nH]c3ccc([N+](=O)[O-])cc23)-c2ccccc2N1	3	.	.	.	.	.
O=S(=O)(Nc1ccc(O)c2ccccc12)c1cccs1	51*	.	.	.	81	31
COC(=O)c1sc(-c2ccccc2)cc1NC(C)=O	2	7	-2	4	1	.
CC(OC(=O)c1ccccc1C(=O)N(C)c1ccccc1)C(=O)Nc1ccc(C(N)=O)cc1 (centres undefined)	-3	.	.	.	.	.
O=S(=O)(O)c1ccc(O)c2cc(Nc3ccccc3)ccc12	65*	.	.	.	.	44
Cc1nc([N+](=O)[O-])c(Br)n1CC(=O)c1ccc2ccccc2c1	46*	1	7	36	-3	40
COc1ccc(Nc2ccc(C(F)(F)F)cc2[N+](=O)[O-])cn1	0	.	.	.	11	.
Cc1cccc2nc(-c3ccco3)c(Nc3ccccc3)n12	-4	1	6	11	27	.
O=C(C1=C(c2ccccc2)C(=O)c2ccccc2C1=O)c1ccccc1	58*	58*	6	40	9	52
Cc1ccc(CCN2C(=O)c3ccccc3C2C(=O)NCc2cccnc2)cc1 (centres undefined)	0	4	-4	3	12	.
CN(C)Cc1cc(O)c(CN(C)C)cc1O	47*	.	-5	.	-5	70
COC(=O)c1sc(NC(=O)CSc2nc3nc(C)cc(C)n3n2)c(C(=O)OC)c1C	35*	.	.	.	.	26
COc1ccc(S(=O)(=O)Nc2cc(SCC(=O)O)c(O)c3ccccc23)cc1	57*	.	.	.	57*	47
Cc1onc(NC(=O)NC(=O)c2c(Cl)cccc2Cl)c1Br	0	.	.	.	2	.
CCNc1ccc(Br)cc(C(=O)/C=C/c2c(Cl)cccc2Cl)c1=O	37*	22	9	44	15	-3
SMILES	HKDC1 inh	G6PDH CS	p97 inhibitor	Diaph inh CS	SUMO HTRF inh	HKDC1 act conf
O=C(Cn1[nH]c(=O)c2ccccc2c1=O)N1CCN(S(=O)(=O)c2ccc(Cl)cc2)CC1	3	.	.	.	.	.
C=CCOc1ccc(C=NNc2ccc(S(=O)(=O)Nc3ccccc3C(=O)O)cc2[N+](=O)[O-])cc1OC	51*	.	.	.	.	-4
C[C@]12c3[nH]c4ccc(Cl)cc4c3CCN1C(=O)[C@@H](CC(=O)NCc1cccc(C(F)(F)F)c1)C[C@@H]2C(=O)N1CCOCC1	27	.	.	.	.	-30
COc1ccc(/C=C/C(=O)c2ccc([N+](=O)[O-])o2)cc1OC	32	.	.	.	.	6
O=C(Nc1cccn(Cc2c(Cl)cccc2Cl)c1=O)c1c(Cl)cccc1Cl	1	3	3	32	-8	.
Cc1occc1-c1nnc(SCC(=O)Nc2ccccc2)n1CCc1ccccc1	-5	-13	1	18	-11	.
COC(=O)c1cc(C)nc2c1C(=O)C(=O)C=C2N1CCOCC1	68*	.	.	.	99*	66
Cc1ccccc1-c1cc(=O)c2c(O)cccc2o1	4	.	.	.	-8	.
CC(=O)Nc1ccc(Nc2cc(C)c3ccccc3n2)cc1	2	.	.	.	6	.
CCOc1ccccc1Nc1nnc(SCc2nnc(-c3cc(OC)c(OC)c(OC)c3)o2)s1	48*	-20	3	42	-4	45
N#C/C(=C(/O)CCl)c1nc2c(s1)CCc1ccccc1-2	44*	.	.	.	32	46
CCN(C(=O)CSc1nncn1-c1ccccc1)C1CCS(=O)(=O)C1 (centres undefined)	0	.	.	.	.	.
COc1ccc(C(CNC(=O)c2ccc(OCc3c(C)noc3C)cc2)N2CCCC2)cc1 (centres undefined)	-2	.	.	.	.	.
CN(CCCN1CCOCC1)Cc1cn(C)nc1-c1ccccc1F	-5	24	4	23	16	.
COc1ccc(-c2cc(N)n(CCC#N)n2)c(OC)c1	40*	3	7	8	6	-35
CC1C/C(=C\c2cccnc2)C(=O)/C(=C/c2cccnc2)C1 (centres undefined)	40*	-9	4	0	-2	23
CN(C)c1cccc2c(S(=O)(=O)N3CCOCC3)cccc12	14	16	-6	16	31	.
CCC(C)[C@H](NC(=O)c1cc2cc(Cl)ccc2n1C)C(=O)N1CCC[C@H]1C(=O)O (some centres undefined)	2	.	.	.	14	.
CCN(CC)S(=O)(=O)c1ccc(N/N=C(\C)c2ccc(OC)cc2O)nc1	31	.	-2	.	3	20
O=c1cc(-c2cccc(Br)c2)nc(-c2ccccc2F)o1	31	5	5	7	12	12
O=C(Oc1c(CN2CCOCC2)cc(Cl)c2cccnc12)c1ccccc1	15	5	2	30	-18	.
S=c1nc2ccccc2c2nc(-c3ccccc3Cl)[nH]n12	-12	.	.	.	0	.
COc1c2ccoc2cc2oc(C)cc(=O)c12	-3	.	.	.	.	.
COc1ccc2cc(/C=N/NC(=O)c3c(Cl)cnn3C)c(Cl)nc2c1	-75	-2	-3	-9	10	-13
Cc1ccc(SC2=C(N(C)C)C(=O)c3ccccc3C2=O)cc1	57*	.	.	.	.	60
SMILES	HKDC1 inh	G6PDH CS	p97 inhibitor	Diaph inh CS	SUMO HTRF inh	HKDC1 act conf
Cc1onc(-c2c(F)cccc2Cl)c1C(=O)N(Cc1ccccc1)C(C)C	0	.	.	.	6	.
Cc1ccc(NC(=O)CN2C(=O)S/C(=C\c3cccn3-c3cccc(C(=O)O)c3)C2=O)c(C)c1	33	2	-1	15	83*	-23
Cc1cccn2c(=O)c3cc(C(=O)NC4CCS(=O)(=O)C4)sc3nc12 (centres undefined)	1	-2	1	13	26	.
Cc1ccc(Cl)cc1NC1=C/C(=N\S(=O)(=O)c2cccs2)c2ccccc2C1=O	36*	54*	8	30	49	36
Cc1ccc(C(C(=O)NC2CCCCC2)N(Cc2cccnc2)C(=O)c2csnn2)cc1 (centres undefined)	-10	.	.	.	0	.
COC(=O)c1ccc(CNC(=O)c2ccc(S(=O)(=O)N(C)c3ccccc3OC)cc2)cc1	2	.	.	.	.	.
Cn1c2ccccc2c(=O)c2c(=O)n(-c3ccccc3)c(C3CCCCC3)nc21	43*	-2	6	15	-15	18

Source: PubChem (several laboratories)
